Results reported in ChEMBL document CHEMBL1125138, “1,3-Dialkyl-3-acyltriazenes, a novel class of antineoplastic alkylating agents” (J Med Chem, 1990).

Tests used:
SK-MEL-5 = experiment: Evaluated for the inhibitory concentration required to cause growth inhibition of SK-MEL-5 melanoma cell line using the MTT Cytotoxicity Assay; assay type: functional, cell-based; conditions: Homo sapiens
Procedure, shortened: (§1)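 MTT microculture tetrazolium growth assay on human cell lines and normal fibroblasts. Cells seeded at 1000 cells/well, with compound added 24 h after plating. Cultures then incubated a further 6 days at 37 °C before MTT read-out of growth versus untreated cells.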

CCD 19Lu = experiment: Evaluated for the inhibitory concentration required to cause growth inhibition of CCD-19Lu fibroblasts cell line using the MTT Cytotoxicity Assay; assay type: functional, cell-based; conditions: Homo sapiens; procedure, shortened: as §1
OVCAR-4 = experiment: Evaluated for the inhibitory concentration required to cause growth inhibition of OVCAR-4 ovarian cell line using the MTT Cytotoxicity Assay; assay type: functional, cell-based; conditions: Homo sapiens; procedure, shortened: as §1
DOD-1 = experiment: Evaluated for the inhibitory concentration required to cause growth inhibition of DOD-1 breast cell line using the MTT Cytotoxicity Assay; assay type: functional, cell-based; conditions: Homo sapiens; procedure, shortened: as §1
MCF7 = experiment: Evaluated for the inhibitory concentration required to cause growth inhibition of MCF-7 breast cell line using the MTT Cytotoxicity Assay; assay type: functional, cell-based; conditions: Homo sapiens; procedure, shortened: as §1
OVCAR-3 = experiment: Evaluated for the inhibitory concentration required to cause growth inhibition of OVCAR-3 ovarian cell line using the MTT Cytotoxicity Assay; assay type: functional, cell-based; conditions: Homo sapiens; procedure, shortened: as §1
NCI-H23 = experiment: Evaluated for the inhibitory concentration required to cause growth inhibition of H23 cell line of lung using the Microculture Tetrazolium (MTT) Cytotoxicity Assay; assay type: functional, cell-based; conditions: Homo sapiens; procedure, shortened: as §1
LOX IMVI = experiment: Evaluated for the inhibitory concentration required to cause growth inhibition of LOX melanoma cell line using the MTT Cytotoxicity Assay; assay type: functional, cell-based; conditions: Homo sapiens; procedure, shortened: as §1
U-251 = experiment: Evaluated for the inhibitory concentration required to cause growth inhibition of U251 cell line of central nervous system (CNS) using the MTT Cytotoxicity Assay; assay type: functional, cell-based; conditions: Homo sapiens
Procedure, shortened: (§2)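 MTT cell-growth assay in human cell lines: cells harvested and seeded at 1000 cells/well in 96-well plates. Compound added after 24 h, then cultures incubated a further 6 days at 37 °C. Growth measured with and without agent.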

TE-671 = experiment: Evaluated for the inhibitory concentration required to cause growth inhibition of TE-671 cell line of central nervous system (CNS)using the MTT Cytotoxicity Assay; assay type: functional, cell-based; conditions: Homo sapiens; procedure, shortened: as §1
NCI-H322M = experiment: Evaluated for the inhibitory concentration required to cause growth inhibition of H322M cell line of lung using the Microculture Tetrazolium (MTT) Cytotoxicity Assay; assay type: functional, cell-based; conditions: Homo sapiens; procedure, shortened: as §1
A549 = experiment: Evaluated for the inhibitory concentration required to cause growth inhibition of A549Rem- cell line of lung using the MTT Cytotoxicity Assay; assay type: functional, cell-based; conditions: Homo sapiens; procedure, shortened: as §1
[1] = system: MAR BEL fibroblasts cell line; experiment: Evaluated for the inhibitory concentration required to cause growth inhibition of MAR BEL fibroblasts cell line using the MTT Cytotoxicity Assay; assay type: functional, cell-based; conditions: Homo sapiens; procedure, shortened: as §1
A498 = experiment: Evaluated for the inhibitory concentration required to cause growth inhibition of A498Rem- renal cell line using the MTT Cytotoxicity Assay; assay type: functional, cell-based; conditions: Homo sapiens; procedure, shortened: as §1
NCI-H460 = experiment: Evaluated for the inhibitory concentration required to cause growth inhibition of H460 cell line of lung using the Microculture Tetrazolium (MTT) Cytotoxicity Assay; assay type: functional, cell-based; conditions: Homo sapiens; procedure, shortened: as §1
NCI-H522 (Homo sapiens) = experiment: Evaluated for the inhibitory concentration required to cause growth inhibition of H522 cell line of lung using the Microculture Tetrazolium (MTT) Cytotoxicity Assay
NCI-H125 = experiment: Evaluated for the inhibitory concentration required to cause growth inhibition of H125 cell line of lung using the Microculture Tetrazolium (MTT) Cytotoxicity Assay; assay type: functional, cell-based; conditions: Homo sapiens; procedure, shortened: as §1
A704 = experiment: Evaluated for the inhibitory concentration required to cause growth inhibition of A704Rem- renal cell line using the MTT Cytotoxicity Assay; assay type: functional, cell-based; conditions: Homo sapiens; procedure, shortened: as §1
HOS-TE85 = experiment: Evaluated for the inhibitory concentration required to cause growth inhibition of TE85Mer+ sarcoma cell line using the MTT Cytotoxicity Assay; assay type: functional, cell-based; conditions: Homo sapiens; procedure, shortened: as §1
RPMI-7951 = experiment: Evaluated for the inhibitory concentration required to cause growth inhibition of RPMI7951 melanoma cell line using the MTT Cytotoxicity Assay; assay type: functional, cell-based; conditions: Homo sapiens; procedure, shortened: as §1
A673 = experiment: Evaluated for the inhibitory concentration required to cause growth inhibition of A673Mer+ sarcoma cell line using the MTT Cytotoxicity Assay; assay type: functional, cell-based; conditions: Homo sapiens; procedure, shortened: as §1
A-427 = experiment: Evaluated for the inhibitory concentration required to cause growth inhibition of A427Mer- cell line of lung using the MTT Cytotoxicity Assay; assay type: functional, cell-based; conditions: Homo sapiens; procedure, shortened: as §1
NCI-H358 = experiment: Evaluated for the inhibitory concentration required to cause growth inhibition of H358M cell line of lung using the Microculture Tetrazolium (MTT) Cytotoxicity Assay; assay type: functional, cell-based; conditions: Homo sapiens; procedure, shortened: as §1
WiDr = experiment: Evaluated for the inhibitory concentration required to cause growth inhibition of WiDR colon cell line using the MTT Cytotoxicity Assay; assay type: functional, cell-based; conditions: Homo sapiens; procedure, shortened: as §2
Malme-3M = experiment: Evaluated for the inhibitory concentration required to cause growth inhibition of MALME-3M melanoma cell line using the MTT Cytotoxicity Assay; assay type: functional, cell-based; conditions: Homo sapiens; procedure, shortened: as §1
NCI/ADR-RES = experiment: Evaluated for the inhibitory concentration required to cause growth inhibition of MCF-7ADR breast cell line using the MTT Cytotoxicity Assay; assay type: functional, cell-based; conditions: Homo sapiens; procedure, shortened: as §1
[2] = Evaluated for the antineoplastic activity against amelanotic melanoma tumor xenograft in nude mice after injecting intraperitoneally at a dose of 120 mg/kg; assay type: functional, Mus musculus; conditions: route intraperitoneal
[3] = Evaluated for the antineoplastic activity against M5 sarcoma tumor xenograft in nude mice after administering Intra peritoneally at 4-day interval at a dose of 15 mg/kg; assay type: functional, Mus musculus
Procedure, shortened: (§3)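 M5 sarcoma-bearing mice given four intraperitoneal injections at 4-day intervals. Activity reported as % T/C per dose. Performed under the NCI Developmental Therapeutics Program.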

[4] = Evaluated for the antineoplastic activity against M5 sarcoma tumor xenograft in nude mice after administering Intra peritoneally at 4-day interval at a dose of 7.5 mg/kg; assay type: functional, Mus musculus; procedure, shortened: as §3
L1210 [5] = experiment: Evaluated for the antineoplastic activity against L1210 leukemia tumor […] after administering intra peritoneally at a dose of 30 mg/kg; assay type: functional, Mus musculus
Procedure, shortened: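 Mice bearing L1210 leukemia dosed intraperitoneally once daily for 5 successive days (five injections). Activity reported as % T/C at each dose. Performed under the NCI Developmental Therapeutics Program.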

[6] = Evaluated for the antineoplastic activity against M5 sarcoma tumor xenograft in nude mice after administering Intra peritoneally at 4-day interval at a dose of 60 mg/kg; assay type: functional, Mus musculus; procedure, shortened: as §3
[7] = Evaluated for the antineoplastic activity against amelanotic melanoma tumor xenograft in nude mice after injecting intraperitoneally at a dose of 60 mg/kg; assay type: functional, Mus musculus; conditions: route intraperitoneal
L1210 [8] = experiment: Evaluated for the antineoplastic activity against L1210 leukemia tumor […] after administering intra peritoneally at a dose of 15 mg/kg; assay type: functional, Mus musculus
[9] = Evaluated for the antineoplastic activity against amelanotic melanoma tumor xenograft in nude mice after injecting intraperitoneally at a dose of 30 mg/kg; assay type: functional, Mus musculus; conditions: route intraperitoneal
[10] = Evaluated for the antineoplastic activity against M5 sarcoma tumor xenograft in nude mice after administering Intra peritoneally at 4-day interval at a dose of 30 mg/kg; assay type: functional, Mus musculus; procedure, shortened: as §3
A 172 = experiment: Evaluated for the inhibitory concentration required to cause growth inhibition of A172Mer- cell line of central nervous system (CNS) using the MTT Cytotoxicity Assay; assay type: functional, cell-based; conditions: Homo sapiens; procedure, shortened: as §1

SMILES	IC50 (SK-MEL-5) [µM]	IC50 (CCD 19Lu) [µM]	IC50 (OVCAR-4) [µM]	IC50 (DOD-1) [µM]	IC50 (MCF7) [µM]	IC50 (OVCAR-3) [µM]	IC50 (NCI-H23) [µM]	IC50 (LOX IMVI) [µM]	IC50 (U-251) [µM]	IC50 (TE-671) [µM]	IC50 (NCI-H322M) [µM]	IC50 (A549) [µM]	IC50 [1] [µM]	IC50 (A498) [µM]	IC50 (NCI-H460) [µM]	IC50 (NCI-H522 (Homo sapiens)) [µM]	IC50 (NCI-H125) [µM]	IC50 (A704) [µM]	IC50 (HOS-TE85) [µM]	IC50 (RPMI-7951) [µM]	other results
C/N=N\N(C)C(C)=O	37	77	45	60	37	55	42	30	42	7	55	55	80	48	75	30	53	55	40	60	IC50 (A673): 65 µM; IC50 (A-427): 11 µM; IC50 (NCI-H358): 100 µM; IC50 (WiDr): 40 µM; IC50 (Malme-3M): 25 µM; IC50 (NCI/ADR-RES): 40 µM
CCOC(=O)N(C)/N=N\C	20	62	40	44	27	60	20	22	28	48	42	45	75	35	65	18	44	55	37	35	T/C [2]: 191%; T/C [3]: 140%; T/C [4]: 131%; T/C (L1210 [5]): 142%; T/C [6]: 168%; IC50 (A673): 75 µM; T/C [7]: 147%; IC50 (A-427): 7 µM; IC50 (NCI-H358): 80 µM; IC50 (WiDr): 45 µM; T/C (L1210 [8]): 133%; T/C [9]: 132%; IC50 (Malme-3M): 22 µM; T/C [10]: 158%; IC50 (NCI/ADR-RES): 34 µM; IC50 (A 172): 20 µM
